These results are taken from ChEMBL document CHEMBL5143748, “Quinolines and Oxazino-quinoline Derivatives as Small Molecule GLI1 Inhibitors Identified by Virtual Screening” (ACS Med Chem Lett, 2022).

In one assay the test system is NIH3T3. As to the kind of experiment: Inhibition of hedgehog signalling in SAG-induced mouse NIH3T3 cells assessed as decrease in GLI1 protein expression level at 1 uM for 48 hrs by Western blot analysis. It counts as cell-based. The gist of the method: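 Murine NIH3T3 cells, endogenous Hh pathway activated with the SMO agonist SAG (100 nM), co-treated with compound (1 μM), DMSO vehicle or GANT61 (5 μM) for 48 h. Endogenous GLI1 detected by Western blot with HSP90 as loading control. Reduction graded qualitatively, e.g. "+" weak, "NA" not affected.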
In general terms: Immunoblotting shows a protein as a band on a membrane.

For the next assay, the system named is Daoy. Nature of the assay: Antiproliferative activity against human DaOY cells assessed as reduction in cell viability incubated for 72 hrs by trypan blue or crystal violet staining based assay. It counts as functional. The gist of the method:
(§1)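 IC50 in micromolar, fitted from triplicate experiments in human melanoma A375 and medulloblastoma DAOY cells.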

A further assay has as its system A-375. Nature of the assay: Antiproliferative activity against human A375 cells assessed as reduction in cell viability incubated for 72 hrs by trypan blue or crystal violet staining based assay. It counts as functional. The note with it: A-375, 72 h. The gist of the method:
as §1

The source made the active and inactive calls. No cut-off for these calls is given here.

The IC50 is the concentration at which inhibition is half-maximal. Take `c1ccc2c(c1)CCCC2N1COc2c(ccc3cccnc23)C1` (stereo not given): the inhibition result in the assay with NIH3T3 was “Active”. For the same compound, the results for the IC50 in the assay with Daoy and with A-375 were 600 nM and 300 nM, respectively.

On to `c1cnc2c3c(ccc2c1)CN(C1CCCCC1)CO3`, for which, in the assay on NIH3T3, the inhibition result was “Active”. For the same compound, the IC50 with Daoy was 500 nM; in the assay with A-375, 300 nM.

Take `CCCC(=O)NC(c1ccc(Cl)cc1Cl)c1ccc2cccnc2c1O` (stereo not given): in the assay on NIH3T3, the inhibition result was “Active”. The IC50 with Daoy turned out to be 190 nM; in the assay with A-375, 110 nM.

On to `Clc1cnc2c3c(ccc2c1)CN(CCCN1CCOCC1)CO3`, for which the inhibition entry in the assay on NIH3T3 was “Active”. Further, the IC50 in the assay with Daoy came to 1200 nM; in the assay with A-375, 150 nM.

Take `CCCCC(=O)NC(c1ccc(Cl)cc1)c1ccc2cccnc2c1O` (stereo not given): the inhibition result in the assay on NIH3T3 was “Active”. The IC50 in the assay on Daoy is 330 nM; in the assay with A-375 it was 710 nM.

For `CCCCC(=O)NC(c1cc(Cl)cc(Cl)c1)c1ccc2cccnc2c1O` (stereo not given), the inhibition entry with NIH3T3 was “Active”. Also, the IC50 is 140 nM in the assay with Daoy and 90 nM in the assay with A-375.

Regarding `COc1ccc(C(NC(=O)C(C)C)c2cc(Cl)c3cccnc3c2O)cc1OC` (stereo not given), the inhibition entry in the assay on NIH3T3 is “Active”. Moreover, the IC50 in the assay with Daoy stood at 100 nM; in the assay on A-375 it was 130 nM.

Regarding `C1=C(CCN2COc3c(ccc4cccnc34)C2)CCCC1`, the inhibition result in the assay on NIH3T3 is “Active”. Further, the IC50 in the assay on Daoy turned out to be 230 nM; in the assay with A-375, 120 nM.

Regarding `O=C(NC(c1ccc(Cl)cc1Cl)c1ccc2cccnc2c1O)C1CCCCC1` (stereo not given), in the assay on NIH3T3, the inhibition result is “Active”. Besides, the values for the concentration for half-maximal inhibition (IC50) in the assay on Daoy and with A-375 were 240 nM and 1010 nM, respectively.

Take `c1cnc2c3c(ccc2c1)CN(C1CCCCCCC1)CO3`: the inhibition entry in the assay with NIH3T3 was “Active”. Further, the results for the IC50 with Daoy and in the assay with A-375 were 290 nM and 280 nM, respectively.

As to `CCCC(=O)NC(c1ccccc1)c1cc(Cl)c2cccnc2c1O` (stereo not given), the IC50 in the assay on Daoy came out at 110 nM; in the assay with A-375, 130 nM.

For the compound `CC1CCC(N2COc3c(ccc4cccnc34)C2)CC1` (stereo not given), the inhibition result in the assay on NIH3T3 is “Active”. Besides, the IC50 in the assay on Daoy was determined as 550 nM; in the assay on A-375 it was 420 nM.

As to `O=C(NCc1ccc2cccnc2c1O)C1CCCCC1`, the inhibition entry in the assay with NIH3T3 was “Active”. In addition, the values for the half-maximal inhibitory concentration (IC50) with Daoy and in the assay on A-375 were 720 nM and 910 nM, respectively.

Take `c1cnc2c3c(ccc2c1)CN(C1CCCCCC1)CO3`: the inhibition result in the assay on NIH3T3 is “Active”. The values for the half-inhibitory concentration (IC50) with Daoy and in the assay with A-375 were 1200 nM and 880 nM, respectively.

Take `Fc1cnc2c3c(ccc2c1)CN(CCc1ccccc1)CO3`: the inhibition result with NIH3T3 is “Active”. In addition, the IC50 in the assay with Daoy came to 1400 nM; in the assay with A-375, 1100 nM.

Regarding `CCCC(=O)NC(c1ccc(OC)c(OC)c1)c1ccc2cccnc2c1O` (stereo not given), the inhibition entry in the assay with NIH3T3 was “Active”. The IC50 stood at 110 nM with Daoy and 130 nM with A-375.

As to `COc1ccc(CN2COc3c(ccc4cccnc34)C2)cc1`, the inhibition result with NIH3T3 was “Active”. The IC50 is 870 nM with Daoy and 580 nM in the assay on A-375.

With `O=C(NC(c1ccc(Cl)cc1Cl)c1ccc2cccnc2c1O)C1CCCC1` (stereo not given), in the assay with NIH3T3, the inhibition result was “Active”. In addition, the IC50 in the assay on Daoy was 150 nM; in the assay on A-375, 320 nM.

For the compound `Oc1c(C(NCCc2ccccc2)c2ccc(Cl)cc2Cl)ccc2cccnc12` (stereo not given), the inhibition entry with NIH3T3 was “Active”. Moreover, the IC50 in the assay on Daoy was determined as 150 nM; in the assay with A-375, 190 nM.

Regarding `CCCCC(=O)NC(c1ccc(Cl)cc1Cl)c1ccc2cccnc2c1O` (stereo not given), the inhibition result in the assay with NIH3T3 was “Active”. For the same compound, the IC50 was 150 nM with Daoy and 1120 nM with A-375.

`Oc1c(CNCCc2ccccc2)ccc2cccnc12`: in the assay with NIH3T3, the inhibition result was “Active”. Also, the IC50 with Daoy came out at 330 nM; with A-375, 390 nM.

In the case of `COc1ccc(C(NC(C)=O)c2cc(Cl)c3cccnc3c2O)cc1OC` (stereo not given), the inhibition entry with NIH3T3 was “Active”. In addition, the IC50 turned out to be 210 nM with Daoy and 110 nM with A-375.

On to `CCCC(=O)NC(c1ccc(C)cc1)c1cc(Cl)c2cccnc2c1O` (stereo not given), for which the inhibition entry with NIH3T3 is “Active”. The IC50 was determined as 100 nM with Daoy and 120 nM with A-375.

Turning to `Fc1cnc2c3c(ccc2c1)CN(C1CCCCC1)CO3`, the inhibition result in the assay on NIH3T3 is “Active”. The IC50 was found to be 300 nM with Daoy and 500 nM in the assay with A-375.

`CCCC(=O)NC(c1ccc(N(CC)CC)cc1)c1cc(Cl)c2cccnc2c1O` (stereo not given): the inhibition entry in the assay with NIH3T3 was “Active”. Also, the IC50 in the assay with Daoy was found to be 100 nM; in the assay with A-375, 130 nM.

Consider `CCCC(=O)NC(c1ccccc1Cl)c1cc(Cl)c2cccnc2c1O` (stereo not given), for which the inhibition entry with NIH3T3 is “Active”. In addition, the IC50 in the assay on Daoy and with A-375 was 100 nM throughout.

`CCCCN1COc2c(ccc3cc(Cl)cnc23)C1`: in the assay on NIH3T3, the inhibition result was “Active”. In addition, the values for the IC50 with Daoy and in the assay on A-375 were 380 nM and 490 nM, respectively.

Turning to `CCCC(=O)NC(c1ccc(C(C)C)cc1)c1cc(Cl)c2cccnc2c1O` (stereo not given), the inhibition result in the assay with NIH3T3 was “Active”. Moreover, the IC50 in the assay with Daoy was 90 nM; with A-375 it was 120 nM.

For `c1ccc(CCN2COc3c(ccc4cccnc34)C2)cc1`, the inhibition entry in the assay with NIH3T3 was “Active”. The half-maximal inhibitory concentration (IC50) in the assay with Daoy amounted to 190 nM; in the assay on A-375 it was 130 nM.

`CCCC(=O)NC(c1ccc(Cl)cc1)c1cc(Cl)c2cccnc2c1O` (stereo not given): the 50% inhibitory concentration (IC50) in the assay on Daoy stood at 100 nM; with A-375 it was 120 nM.

In the case of `c1cnc2c3c(ccc2c1)CN(CC1CCCCC1)CO3`, in the assay with NIH3T3, the inhibition entry was “Active”. Further, the IC50 was found to be 1000 nM in the assay with Daoy and 380 nM in the assay with A-375.

Regarding `O=C(NCc1ccc2c(OCc3ccccc3)ccnc2c1O)C1CCCCC1`, the inhibition result in the assay with NIH3T3 was “Active”. Besides, the figures for the half-inhibitory concentration (IC50) with Daoy and in the assay on A-375 were 260 nM and 550 nM, respectively.

Regarding `CCCCC(=O)NC(c1ccc(Cl)c(Cl)c1)c1ccc2cccnc2c1O` (stereo not given), the inhibition entry with NIH3T3 is “Active”. Besides, the IC50 stood at 100 nM in the assay with Daoy and 320 nM with A-375.

In the case of `CCCCOc1ccnc2c(O)c(CNC(=O)C3CCCCC3)ccc12`, in the assay on NIH3T3, the inhibition result was “Active”. Besides, the IC50 was 510 nM in the assay with Daoy and 540 nM in the assay with A-375.
